Measurements taken from ChEMBL document CHEMBL1124363, “Photoaffinity, biotinyl, and iodo analogues as probes for vasotocin receptors” (1989).
Where a SMILES comes first, the peptide text is derived from it. Bridges are numbered along the chain shown (N, C = ends). [ ]: non-standard residue; d: D form. The star is where a group is joined. Biotin = O=C1N[C@H]2[C@H](CS[C@H]2CCCCC(=O)*)N1; Phe(4-NH2) = Nc1ccc(C[C@H](N)C(=O)O)cc1; Mpa = O=C(O)CCS

Tests used:
Rattus norvegicus [1] = experiment: Pressor activity of compound was assayed on urethane-anesthetized, phenoxybenzamine-treated rats; type: functional; design: unit not given here
[2] = Effective concentration of compound for half-maximal response in hydroosmotic toad bladder assay; type: functional; details: Amphibia; read-out: ED50 (the source's name)
Procedure, shortened: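 Toad hemibladders filled with Ringer's fluid diluted to half-strength with distilled water. Net osmotic water flux across the bladder wall measured gravimetrically by the Bentley method. ED-50 taken as the concentration giving a half-maximal water flow response.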

Rattus norvegicus [3] = species: Rattus norvegicus; experiment: Antidiuretic activity of compound was assayed on water-loaded rats; type: functional, Urine

Row | Structure (SMILES) | Pressor activity (Rattus norvegicus [1]) | EC50 [2] | Antidiuretic activity (Rattus norvegicus [3])
1 | CC[C@H](C)[C@@H]1NC(=O)[C@H](Cc2ccc(O)cc2)NC(=O)[C@@H](N)CSSC[C@@H](C(=O)N2CCC[C@H]2C(=O)N[C@@H](CCCN=C(N)N)C(=O)NCC(N)=O)NC(=O)[C@H](CC(N)=O)NC(=O)[C@H](CCC(N)=O)NC1=O [VASOTOCIN] (HELM PEPTIDE1{C.Y.I.Q.N.C.P.R.G.[am]}$PEPTIDE1,PEPTIDE1,1:R3-6:R3$$$V2.0) | 160 | 0.022 nM | 231 U/mg
2 | CC[C@H](C)[C@@H]1NC(=O)[C@H](Cc2ccc(O)cc2)NC(=O)[C@@H](N)CSSC[C@@H](C(=O)N2CCC[C@H]2C(=O)N[C@@H](CCCN=C(N)N)C(=O)N[C@@H](Cc2ccc(O)cc2)C(N)=O)NC(=O)[C@H](CC(N)=O)NC(=O)[C@H](CCC(N)=O)NC1=O (HELM PEPTIDE1{C.Y.I.Q.N.C.P.R.Y.[am]}$PEPTIDE1,PEPTIDE1,1:R3-6:R3$$$V2.0) | 0 | 0.49 nM | 25 U/mg
3 | CC[C@H](C)[C@@H]1NC(=O)[C@H](Cc2ccccc2)NC(=O)[C@@H](N)CSSC[C@@H](C(=O)N2CCC[C@H]2C(=O)N[C@@H](CCCN=C(N)N)C(=O)N[C@@H](Cc2ccc(O)cc2)C(N)=O)NC(=O)[C@H](CC(N)=O)NC(=O)[C@H](CCC(N)=O)NC1=O (HELM PEPTIDE1{C.F.I.Q.N.C.P.R.Y.[am]}$PEPTIDE1,PEPTIDE1,1:R3-6:R3$$$V2.0) | 0 | 2.1 nM | 2.8 U/mg
4 | CC[C@H](C)[C@@H]1NC(=O)[C@H](Cc2ccc(O)cc2)NC(=O)CCSSC[C@@H](C(=O)N2CCC[C@H]2C(=O)N[C@@H](CCCN=C(N)N)C(=O)N[C@@H](Cc2ccc(N)cc2)C(N)=O)NC(=O)[C@H](CC(N)=O)NC(=O)[C@H](CCC(N)=O)NC1=O (HELM PEPTIDE1{[O=C(CCS[*:3])[*:2]].Y.I.Q.N.C.P.R.[Nc1ccc(C[C@H](N[*:1])C(=O)[*:2])cc1].[am]}$PEPTIDE1,PEPTIDE1,1:R3-6:R3$$$V2.0) | 0 | 0.13 nM | 66 U/mg
5 | CC[C@H](C)[C@@H]1NC(=O)[C@H](Cc2ccc(O)cc2)NC(=O)CCSSC[C@@H](C(=O)N2CCC[C@H]2C(=O)N[C@@H](CCCN=C(N)N)C(=O)N[C@@H](Cc2ccc(N=[N+]=[N-])cc2)C(N)=O)NC(=O)[C@H](CC(N)=O)NC(=O)[C@H](CCC(N)=O)NC1=O (HELM PEPTIDE1{[O=C(CCS[*:3])[*:2]].Y.I.Q.N.C.P.R.[[N-]=[N+]=Nc1ccc(C[C@H](N[*:1])C(=O)[*:2])cc1].[am]}$PEPTIDE1,PEPTIDE1,1:R3-6:R3$$$V2.0) |  | 0.09 nM | 40 U/mg
6 | CC[C@H](C)[C@@H]1NC(=O)[C@H](Cc2ccc(O)cc2)NC(=O)CCSSC[C@@H](C(=O)N2CCC[C@H]2C(=O)N[C@@H](CCCN=C(N)N)C(=O)N[C@@H](Cc2ccc(NC(=O)CCCC[C@@H]3SC[C@@H]4NC(=O)N[C@@H]43)cc2)C(N)=O)NC(=O)[C@H](CC(N)=O)NC(=O)[C@H](CCC(N)=O)NC1=O ([Mpa]YIQNCPR[Phe(4-NH2)](Biotin)-NH2; disulfide 1-6) |  | 12 nM | 23 U/mg
7 | CC[C@H](C)[C@@H]1NC(=O)[C@H](Cc2ccccc2)NC(=O)[C@@H](N)CSSC[C@@H](C(=O)N2CCC[C@H]2C(=O)N[C@@H](CCCN=C(N)N)C(=O)N[C@@H](Cc2ccc(O)c(I)c2)C(N)=O)NC(=O)[C@H](CC(N)=O)NC(=O)[C@H](CCC(N)=O)NC1=O (HELM PEPTIDE1{C.F.I.Q.N.C.P.R.[O=C([C@H](Cc1ccc(O)c(I)c1)N[*:1])[*:2]].[am]}$PEPTIDE1,PEPTIDE1,1:R3-6:R3$$$V2.0) |  | 2.5 nM | 0.41 U/mg
